Laboratory results as given in ChEMBL document CHEMBL4699410, “Discovery, SAR study and ADME properties of methyl 4-amino-3-cyano-1-(2-benzyloxyphenyl)-1H-pyrazole-5-carboxylate as an HIV-1 replication inhibitor” (RSC Med Chem, 2020).
Converted amounts (≈) assume the structure as drawn. The source made the active and inactive calls. The calls are words filed in the database; no cut-off is given here.

Columns and labels:
[1] = test system: Human immunodeficiency virus 1; experiment: (§1) Antiviral activity against HIV1 LAI infected in human HeLa-P4 cells harboring a stably integrated LTR-linked LacZ reporter gene assessed as inhibition of viral replication at 50 uM preincubated with cells for 2 hrs followed by viral infection and measured after 48 hrs of compound challenge by CPRG based beta-galactosidase assay relative to control; type: functional; details: Human immunodeficiency virus 1, LAI, HeLaP4
How it was run: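 Single-concentration screen: HeLa P4 cells (stably integrated LTR–LacZ reporter) infected with HIV-1 Laï and incubated 48 h with compound at 50 µM; zidovudine as positive control.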

[2] = Cytotoxicity against human HeLa-P4 cells at 50 uM […] by MTS assay relative to control; type: cell-based; details: hela p4, 50 µM
[3] = Plasma protein binding in mouse at 1 uM incubated for 4 hrs by rapid equilibrium dialysis method; type: ADME, cell-free; details: read-out: PPB (converted)
[4] = molecular target: Human immunodeficiency virus type 1 reverse transcriptase (Human immunodeficiency virus 1, UniProt Q72547); experiment: Inhibition of wild-type recombinant HIV-1 subtype B reverse transcriptase p66/p51 heterodimer expressed in Escherichia coli using calf thymus DNA and [3H]-deoxythymidine 5'-triphophaste as substrate measured after 15 mins by liquid scintillation counting method
How it was run: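 Inhibition measured with subtype B wild-type HIV-1 RT in an in vitro susceptibility assay; nevirapine and AZT as positive controls.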

[5] = Thermodynamic solubility of compound in PBS at pH 7.4 incubated for 24 hrs under shaking condition by HPLC analysis; type: physicochemical; details: read-out: Therm_solubility
[6] = Octanol/water partition coefficient, logD of the compound at pH 7.4 by shake flask method; type: physicochemical
[7] = Stability in CD-1 mouse plasma assessed as parent compound remaining at 1 uM measured up to 60 mins by LC-MS/MS analysis; type: ADME, cell-free; details: read-out: Stabilty
[8] = Metabolic stability in CD1 mouse liver microsomes assessed as half life of compound at 1 uM and measured up to 60 mins in presence of NADPH by LC-MS analysis; type: ADME, Microsome
[9] = Cmax in po dosed mouse plasma measured after 10 mins; type: ADME, organism-based; design: route oral, time 10 min
[10] = test system: Human immunodeficiency virus 1; experiment: Antiviral activity against HIV1 LAI infected in human MT2 cells assessed as suppression of viral replication up to 50 uM pre-incubated with cells for 2 hr before viral infection and measured after 3 days of cultivation by RT-PCR analysis; type: functional, organism-based; details: dose microM <=50, time 3.0 day
[11] = test system: Human immunodeficiency virus 1; experiment: Inhibition of recombinant HIV1 integrase mediated strand transfer activity at 0.1 to 333 uM in presence of U5A/U5B2 and [gamma-32P]ATP; details: dose microM 0.1-333
How it was run: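 HIV-1 integrase strand-transfer reaction run with increasing inhibitor concentrations from 100 nM to 333 µM, with raltegravir as positive control, and the strand-transfer efficiency was measured.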

[12] = Cmax in iv dosed mouse plasma measured after 10 mins; type: ADME, organism-based; design: route intravenous, time 10 min
[13] = test system: Human immunodeficiency virus 1; experiment: as §1, with “replication” for “replication at 50 uM”, “assay” for “assay relative to control”; type: functional, organism-based
[14] = Human immunodeficiency virus 1, LAI, HeLaP4, read-out: EC50

Row | Compound | inhibition at 50 µM [1] | Activity [2] | other results
1 | COC(=O)c1c(N)c(C#N)nn1-c1ccc(OCc2ccccc2)cc1 | < 30% | 3.8% | 
2 | COC(=O)c1c(N)c(C#N)nn1-c1cccc(Br)c1 | 42% | 9% | 
3 | COC(=O)c1c(N)c(C#N)nn1-c1ccc(Br)cc1 | 67% | > 15% | 
4 | COC(=O)c1c(N)c(C#N)nn1-c1ccccc1[N+](=O)[O-] | 42% | 0% | 
5 | COC(=O)c1c(N)c(C#N)nn1-c1ccccc1I | < 30% | > 15% | 
6 | COC(=O)c1c(N)c(C#N)nn1-c1ccc(OC)cc1 | < 30% | 14.6% | 
7 | COC(=O)c1c(N)c(C#N)nn1-c1ccc(C(=O)OC(C)(C)C)cc1 | 47% | 14% | 
8 | COC(=O)c1c(N)c(C#N)nn1-c1cccc(C(F)(F)F)c1 | < 30% | > 15% | 
9 | COC(=O)c1c(N)c(C#N)nn1-c1cccc(C(=O)OC(C)(C)C)c1 | 36% | 0% | 
10 | COC(=O)c1c(N)c(C#N)nn1-c1ccc(Cl)cc1 | 56% | > 15% | 
11 | COC(=O)c1c(N)c(C#N)nn1-c1ccc(C(F)(F)F)cc1 | < 30% | 14% | 
12 | COC(=O)c1c(N)c(C#N)nn1-c1cccc(OC)c1 | < 30% | 6% | 
13 | COC(=O)c1c(N)c(C#N)nn1-c1cccc(F)c1 | 48% | 0% | 
14 | COC(=O)c1c(N)c(C#N)nn1-c1ccccc1Br | 32% | 4.8% | 
15 | C#Cc1ccccc1-n1nc(C#N)c(N)c1C(=O)OC | < 30% | 7% | 
16 | COC(=O)c1c(N)c(C#N)nn1-c1ccccc1F | < 30% | 3.6% | 
17 | COC(=O)c1c(N)c(C#N)nn1-c1ccccc1C(=O)OC(C)(C)C | < 30% | 2.8% | 
18 | COC(=O)c1c(N)c(C#N)nn1-c1cccc([N+](=O)[O-])c1 | 47% | 0% | 
19 | C#Cc1cccc(-n2nc(C#N)c(N)c2C(=O)OC)c1 | < 30% | 14% | 
20 | COC(=O)c1c2nc(-c3cccc(Br)c3)cc(N)c2nn1-c1cccc(OC)c1 | 54% | 2% | 
21 | COC(=O)c1c(N)c(C#N)nn1-c1ccccc1OCc1ccccc1 | 63% | 9% | fraction unbound at 4 h, 1 µM [3]: 0.05; IC50 [4]: > 1000 µM; solubility thermodynamic at 24 h [5]: 9.6 µM (≈ 3.34 µg/mL); logD [6]: 3.69; remaining at 1 h, 1 µM [7]: 100%; half-life at 1 µM [8]: 3 min; Cmax [9]: 18 ng/mL; Activity [10]: Active; inhibition [11]: inactive; Cmax [12]: 238 ng/mL; EC50 [13, 14]: 19.4 µM; EC50 ([13]; hela p4): Dose-dependent effect
22 | COC(=O)c1c(N)c(C#N)nn1-c1cccc(OCc2ccccc2)c1 | 65% | 11% | solubility thermodynamic at 24 h [5]: 1.03 µM (≈ 0.359 µg/mL); logD [6]: 3.84; remaining at 1 h, 1 µM [7]: 100%; half-life at 1 µM [8]: 4.6 min; Activity [10]: Active; Cmax [12]: 241 ng/mL; EC50 [13, 14]: 15.2 µM; EC50 ([13]; hela p4): Dose-dependent effect
23 | COC(=O)c1c(N)c(C#N)nn1-c1ccccc1OC | < 30% | 9.2% | 
24 | COC(=O)c1c(N)c(C#N)nn1-c1ccc(F)cc1 | < 30% | 6% | 
25 | COC(=O)c1c(N)c(C#N)nn1-c1cccc(Cl)c1 | < 30% | 11% | 
26 | COC(=O)c1c(N)c(C#N)nn1-c1ccccc1 | < 30% | 7% | 
27 | COC(=O)c1c(N)c(C#N)nn1-c1ccc([N+](=O)[O-])cc1 | 43% | 0% | 
28 | COC(=O)c1c(N)c(C#N)nn1-c1ccccc1Cl | 30% | 2.4% | 
29 | C[C@H](Cn1cnc2c(N)ncnc21)OCP(=O)(O)O [TENOFOVIR ANHYDROUS] |  |  | EC50 [13, 14]: 13.3 µM
